Measurements taken from ChEMBL document CHEMBL2057156, “Synthesis and biological evaluation of the first dual tyrosyl-DNA phosphodiesterase I (Tdp1)-topoisomerase I (Top1) inhibitors” (J Med Chem, 2012).
Activity calls are given as the source filed them. The rule behind the calls is not given here.

Assays:
[1] = biological target: T1, DNA topoisomerase 1 (Homo sapiens) (UniProt P11387); experiment: Inhibition of human recombinant Top1-mediated DNA cleavage by polyacrylamide gel electrophoresis relative to camptothecin; design: concentration or dose not given beside the values; settings: concentration not given here
T1 sequence (whole entry): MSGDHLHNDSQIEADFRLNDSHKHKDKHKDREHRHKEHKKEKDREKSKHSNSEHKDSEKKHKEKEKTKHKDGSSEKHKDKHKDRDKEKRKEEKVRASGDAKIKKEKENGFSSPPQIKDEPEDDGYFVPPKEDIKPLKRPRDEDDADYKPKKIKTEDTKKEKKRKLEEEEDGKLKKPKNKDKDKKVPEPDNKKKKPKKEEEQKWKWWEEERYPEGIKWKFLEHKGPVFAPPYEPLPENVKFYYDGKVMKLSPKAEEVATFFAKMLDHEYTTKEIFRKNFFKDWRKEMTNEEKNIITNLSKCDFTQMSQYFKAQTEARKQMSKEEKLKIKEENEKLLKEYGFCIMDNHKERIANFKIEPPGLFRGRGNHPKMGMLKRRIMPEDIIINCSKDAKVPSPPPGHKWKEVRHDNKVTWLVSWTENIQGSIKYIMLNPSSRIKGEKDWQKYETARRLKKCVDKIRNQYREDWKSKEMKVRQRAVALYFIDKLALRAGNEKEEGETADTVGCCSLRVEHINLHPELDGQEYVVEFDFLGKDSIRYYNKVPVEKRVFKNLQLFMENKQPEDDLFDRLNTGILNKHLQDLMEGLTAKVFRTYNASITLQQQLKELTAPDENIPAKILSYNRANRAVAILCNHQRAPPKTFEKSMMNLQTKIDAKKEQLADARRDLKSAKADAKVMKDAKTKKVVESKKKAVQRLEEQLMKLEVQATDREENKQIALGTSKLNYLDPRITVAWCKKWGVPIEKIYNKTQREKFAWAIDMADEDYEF
Outline: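 Baculovirus-purified human recombinant Top1 was incubated for 20 min at 25 °C, with compounds at various concentrations, with about 2 nM of a 117-bp oligonucleotide 3′-end-labeled with [α-³²P]dGTP. Reactions were stopped with 0.5% SDS and run on 20% denaturing PAGE. Cleavage bands were phosphorimaged and graded semiquantitatively against 1 μM camptothecin.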

[2] = biological target: T2, Tyrosyl-DNA phosphodiesterase 1 (Homo sapiens, UniProt Q9NUW8); experiment: Inhibition of human Tdp1 in Tdp1-deficient chicken DT40 whole cell extract using 5'-[32P]-labeled single-stranded DNA oligonucleotide containing 3'-phosphotyrosine as substrate after 15 mins by PAGE analysis
T2 sequence (Q9NUW8 whole entry): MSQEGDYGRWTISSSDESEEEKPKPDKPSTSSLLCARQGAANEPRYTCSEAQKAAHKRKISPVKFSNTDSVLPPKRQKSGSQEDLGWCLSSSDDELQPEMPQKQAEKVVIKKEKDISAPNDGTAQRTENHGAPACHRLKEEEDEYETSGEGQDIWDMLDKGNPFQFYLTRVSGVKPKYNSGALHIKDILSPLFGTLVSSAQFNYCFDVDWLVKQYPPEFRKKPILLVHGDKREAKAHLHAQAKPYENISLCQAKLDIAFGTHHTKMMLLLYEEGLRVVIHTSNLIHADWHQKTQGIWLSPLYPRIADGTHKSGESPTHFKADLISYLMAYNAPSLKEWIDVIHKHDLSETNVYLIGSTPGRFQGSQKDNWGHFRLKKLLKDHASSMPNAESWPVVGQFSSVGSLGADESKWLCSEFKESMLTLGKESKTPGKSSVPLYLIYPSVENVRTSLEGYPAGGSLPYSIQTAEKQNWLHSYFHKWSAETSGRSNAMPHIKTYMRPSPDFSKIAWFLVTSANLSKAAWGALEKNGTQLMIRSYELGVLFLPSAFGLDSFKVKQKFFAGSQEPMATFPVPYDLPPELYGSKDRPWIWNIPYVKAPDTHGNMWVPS

[3] = biological target: T2, Tyrosyl-DNA phosphodiesterase 1; experiment: Binding affinity to human recombinant Tdp1 at 0.4 to 33 uM by surface plasmon resonance spectroscopy analysis
Outline: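 Amine-coupled to a CM5 chip to about 4000 RU; before coupling, Tdp1 (1 μM) was preloaded for 20 min with 2 μM 3′-phosphate 14-mer in 10 mM sodium acetate pH 4.5 to shield the active site, then the oligo was stripped with 1 M NaCl. Analyte was injected in 10 mM Hepes, 150 mM NaCl, 0.01% Tween 20, 5% DMSO, pH 7.5, at 30 μL/min, 25 °C. Responses were corrected against a Tdp1-free reference surface, buffer cycles and DMSO calibration.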

[4] = Growth inhibition of human NCI60 cells; format: functional
[5] = biological target: T2, Tyrosyl-DNA phosphodiesterase 1; experiment: Inhibition of human recombinant Tdp1 using 5'-[32P]-labeled single-stranded DNA oligonucleotide containing 3'-phosphotyrosine as substrate assessed as prevention of generation of oligonucleotide with free 3'-phosphate after 15 mins by PAGE analysis

Row | SMILES | inhibition [1] [%] | IC50 [2] [µM] | IC50 [5] [µM] | Activity [3] | GI50 [4] [µM]
1 | NCCCn1c2c(c3ccccc3c1=O)C(=O)c1ccccc1-2 | 75 | 29.5 | – | Active | –
2 | O=C1c2ccccc2-c2c1c1cc3c(cc1c(=O)n2CCCNS(=O)(=O)c1ccccc1)OCO3 | 50 | – | > 111 | – | 0.617
3 | NCCCCCCCCCCCCn1c2c(c3ccccc3c1=O)C(=O)c1ccccc1-2 | 0 | 33 | 15.1 | – | –
4 | NCCCCCn1c2c(c3ccccc3c1=O)C(=O)c1ccccc1-2 | 0 | 28 | 17.5 | – | –
5 | NCCCCCCCCCCCn1c2c(c3ccccc3c1=O)C(=O)c1ccccc1-2 | 20 | 14.1 | 12.8 | – | –

More lines, main results first:

Row | inhibition [1] [%] | IC50 [2] [µM] | IC50 [5] [µM] | SMILES | Activity [3] | GI50 [4] [µM]
6 | 0 | – | > 111 | O=C1c2cc(-c3ccccc3)ccc2-c2c1c1ccc([N+](=O)[O-])cc1c(=O)n2CCCNS(=O)(=O)c1ccccc1 | – | 0.55
7 | 75 | – | > 111 | COc1cc2c3c(n(CCCNS(=O)(=O)c4ccccc4)c(=O)c2cc1OC)-c1ccccc1C3=O | – | 1.35
8 | 0 | – | > 111 | COC(=O)c1ccc2c(c1)C(=O)c1c-2n(CCCNS(=O)(=O)c2ccccc2)c(=O)c2cc(OC)c(OC)cc12 | – | 12.6
9 | 100 | – | > 111 | O=C1c2ccccc2-c2c1c1ccc([N+](=O)[O-])cc1c(=O)n2CCCNS(=O)(=O)c1ccccc1 | – | 0.046
10 | 75 | 78 | 55.3 | NCCn1c2c(c3ccccc3c1=O)C(=O)c1ccccc1-2 | – | –
11 | 50 | 35 | 25 | NCCCCCCn1c2c(c3ccccc3c1=O)C(=O)c1ccccc1-2 | – | –
12 | 20 | 49 | 48 | NCCCCCCCCn1c2c(c3ccccc3c1=O)C(=O)c1ccccc1-2 | – | –
